Assay results as given in ChEMBL document CHEMBL1130283, “Synthesis and structure-activity relationships of nonaromatic taxoids: effects of alkyl and alkenyl ester groups on cytotoxicity” (J Med Chem, 1997).

Key:
Type in all cases: functional, cell-based
A549 = assay: Inhibition of the growth against human non-small-lung carcinoma (A549) cell line after 72 hr exposure; conditions: A549, 72 h
A121 = assay: Inhibition of the growth against human Ovarian Carcinoma (A121) cell line after 72 hr exposure; conditions: A121, 72 h
Outline: (§1)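 SRB assay. Cells were seeded at 400/well, allowed to attach overnight, and grown in RPMI-1640 with 5% FBS and 5% Nu serum. Compounds were dissolved in DMSO, diluted in medium and applied to triplicate wells for 72 h. Cells were fixed with cold 50% TCA (1 h, 4 °C), stained with 0.4% SRB for 5 min, rinsed with 0.1% acetic acid and solubilized in 10 mM Tris pH 10.5. OD was read at 570 nm. IC50 came from a weighted sigmoid-Emax nonlinear fit.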

HT-29 = assay: Inhibition of the growth against human Colon Carcinoma (HT-29) cell line after 72 hr exposure; conditions: HT-29, 72 h; outline: as §1
MCF7R = assay: Inhibition of the growth against human mammary carcinoma 180 fold resistant to doxorubicin (MCF-7-R) cell line after 72 hr exposure
MCF7 = assay: Inhibition of the growth against human mammary carcinoma (MCF-7) cell line after 72 hr exposure; conditions: MCF7, 72 h; outline: as §1

Row | IC50 (A549) [nM] | IC50 (HT-29) [nM] | IC50 (MCF7R) [nM] | IC50 (MCF7) [nM] | Structure (SMILES) | IC50 (A121) [nM]
1 | 0.9 | 1.4 | 38 | 0.5 | CC(=O)OC1C(=O)C2(C)C(O)CC3OCC3(OC(C)=O)C2C(OC(=O)C=C(C)C)C2(O)CC(OC(=O)C(O)C(C=C(C)C)NC(=O)OC(C)(C)C)C(C)=C1C2(C)C (stereo not given) | 0.9
2 | 12 | 8.5 | 446 | 3.2 | C/C=C/C(NC(=O)OC(C)(C)C)C(O)C(=O)OC1CC2(O)C(OC(=O)C3CCCCC3)C3C4(OC(C)=O)COC4CC(O)C3(C)C(=O)C(OC(C)=O)C(=C1C)C2(C)C (stereo not given) | 6.6
3 | 5.7 | 5.6 | 412 | 1.8 | CC(=O)OC1C(=O)C2(C)C(O)CC3OCC3(OC(C)=O)C2C(OC(=O)C2CCCCC2)C2(O)CC(OC(=O)C(O)C(NC(=O)OC(C)(C)C)c3ccccc3)C(C)=C1C2(C)C (stereo not given) | 4.8
4 | 2.9 | 3.5 | 140 | 1.1 | CC(=O)OC1C(=O)C2(C)C(O)CC3OCC3(OC(C)=O)C2C(OC(=O)C=C(C)C)C2(O)CC(OC(=O)C(O)C(NC(=O)OC(C)(C)C)c3ccccc3)C(C)=C1C2(C)C (stereo not given) | 2.7
5 | 49 | 59 | 591 | 10 | CC(=O)OC1C(=O)C2(C)C(O)CC3OCC3(OC(C)=O)C2C(OC(=O)C2CCCCC2)C2(O)CC(OC(=O)C(O)C(NC(=O)OC(C)(C)C)C3CCCCC3)C(C)=C1C2(C)C (stereo not given) | 43
6 | 47 | 52 | 1080 | 43 | CC(=O)OC1C(=O)C2(C)C(O)CC3OCC3(OC(C)=O)C2C(OC(=O)CC(C)C)C2(O)CC(OC(=O)C(O)C(CC(C)C)NC(=O)OC(C)(C)C)C(C)=C1C2(C)C (stereo not given) | 55
7 | 0.3 | 0.6 | 12 | 0.6 | CC(=O)O[C@H]1C(=O)[C@@]2(C)[C@H]([C@H](OC(=O)c3ccccc3)[C@]3(O)C[C@H](OC(=O)[C@H](O)[C@H](C=C(C)C)NC(=O)OC(C)(C)C)C(C)=C1C3(C)C)[C@]1(OC(C)=O)CO[C@@H]1C[C@@H]2O | 0.5
8 | 14 | 16 | 589 | 11 | CC(=O)OC1C(=O)C2(C)C(O)CC3OCC3(OC(C)=O)C2C(OC(=O)CC(C)C)C2(O)CC(OC(=O)C(O)C(C=C(C)C)NC(=O)OC(C)(C)C)C(C)=C1C2(C)C (stereo not given) | 17
9 | 30 | 89 | > 1000 | 84 | CC(=O)OC1C(=O)C2(C)C(O)CC3OCC3(OC(C)=O)C2C(OC(=O)C=C(C)C)C2(O)CC(OC(=O)C(O)C(CC(C)C)NC(=O)OC(C)(C)C)C(C)=C1C2(C)C (stereo not given) | 54
10 | 1.3 | 1.7 | 26 | 0.5 | CC(=O)OC1C(=O)C2(C)C(O)CC3OCC3(OC(C)=O)C2C(OC(=O)C2CCCCC2)C2(O)CC(OC(=O)C(O)C(C=C(C)C)NC(=O)OC(C)(C)C)C(C)=C1C2(C)C (stereo not given) | 1.5
11 | 7.7 | 5.6 | 57 | 1.8 | CC(=O)OC1C(=O)C2(C)C(O)CC3OCC3(OC(C)=O)C2C(OC(=O)C2CCCCC2)C2(O)CC(OC(=O)C(O)C(CC(C)C)NC(=O)OC(C)(C)C)C(C)=C1C2(C)C (stereo not given) | 3.2
